# Rows were chosen to be rich in hits. Some 1.8% of all compounds tested hit in one or more screens of this group.
# Runt-CBFb FRET – Runt domain-CBFb interaction inhibition; inhibition, % at 20 µM; Q01196+Q13951; 0.46% of 220,000 active; Cerulean-Runt/Venus-CBFb FRET ratio 530/480, 1 h;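 active = inhibition over about 50% at 20 µM in the single-dose screen, limit read from the data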;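 also: 0% = DMSO wells and 100% = excess unlabeled CBFb competitor control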
#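 Doses: 20 µM compound in 1% DMSO | Material: Cerulean-labeled Runt domain protein | Amount: Each fluorescent fusion protein 100 nM | Schedule: Two 1 h room-temperature incubations shielded from light | Measured by: FRET fluorescence | Evaluation: Loss of energy transfer signal | Controls: Unlabeled CBFb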
# RanGTP-Impb inh – disruptors of Ran-importin-beta complex formation – biochemical, FRET, CFP-Ran, YFP-importin-beta, homogeneous, primary screen | cell-free CFP-Ran/YFP-importin-beta FRET ratio | inhibition, % (concentration not given with the values) | 1.1% of 300,000 active | AID 2216;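 active = more than half of the replicate wells show a fall in the fluorescence ratio signal beyond about 16%, limit read from the data, passing the limit was not always enough; inconclusive = exactly half of the replicate wells pass the set limit; inactive = fewer than half of replicates pass the limit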;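 also: 0% = DMSO wells and 100% = Ran loaded with GDP instead of GTP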
# Platelet DG rel – platelet dense granule release activity; human platelet-rich plasma, SFLLRN dense granule ATP release, luminescence; inhibition, %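 (compounds screened at 7.5 µM in platelet-rich plasma)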; 0.22% of 300,000 active; AID 1663;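 active = mean replicate score, as percent of positive control, at or above 50; inconclusive = mean below 50 but at least one replicate at or above 50; inactive = mean and every replicate below 50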
# Rce1 inh – yeast Ras-converting enzyme inhibition | 0.27% of 290,000 active | AID 2563 | yeast membranes, quenched prenylated peptide cleavage fluorescence | calls only;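 active = fall in fluorescence gain of 50% or more versus controls, with final raw signal at or below 3038400; inconclusive = same 50% fall but final raw signal above 3038400; inactive = fall in fluorescence gain under 50%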;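 also: plate controls were neutral control wells for no effect and wells lacking membranes for full effect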
# Target sequence (Q03530 whole entry, looked up): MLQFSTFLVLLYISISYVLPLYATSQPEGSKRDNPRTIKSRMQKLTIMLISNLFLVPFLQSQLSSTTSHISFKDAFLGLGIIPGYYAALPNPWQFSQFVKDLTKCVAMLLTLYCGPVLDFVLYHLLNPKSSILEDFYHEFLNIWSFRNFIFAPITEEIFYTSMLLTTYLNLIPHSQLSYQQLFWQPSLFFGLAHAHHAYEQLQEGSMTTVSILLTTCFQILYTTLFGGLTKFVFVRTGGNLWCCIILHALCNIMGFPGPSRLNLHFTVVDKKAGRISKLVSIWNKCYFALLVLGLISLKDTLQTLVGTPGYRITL
# Runt-SMMHC FRET – inhibitors of human RUNX1 Runt domain binding to CBFb-SMMHC; AID 1434; inhibition, % at 20 µM; Cerulean-Runt/Venus-CBFb-SMMHC FRET ratio 530/480, 1 h; 0.74% of 220,000 active; Q01196+Q13951;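 active = mean inhibition across duplicate retests at 20 µM reaching about 50%, limit read from the data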;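 also: 0% = DMSO wells and 100% = wells with excess untagged CBFb-SMMHC; inhibitors lower the FRET ratio by blocking Runt binding to CBFb-SMMHC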
# * marks the source's active call; other numbers are inactive results; i = inactive; ? = inconclusive; . = not tested or not shown; + = active, no number.
SMILES,Runt-CBFb FRET,RanGTP-Impb inh,Platelet DG rel,Rce1 inh,Runt-SMMHC FRET
COc1ccc(NC(=O)CSc2nc3ccccc3c(=O)n2Cc2cccs2)c(OC)c1,0.6,-8.4,-16.3,i,-4.3
c1ccn2cc(-c3ccc4c(c3)OCO4)cc2c1,59.0*,-1.7,9.0,i,91.9*
CC1(C)CC(=O)C2=C(C1)N(CCN1CCOCC1)C1=C(C(=O)CC(C)(C)C1)C2c1ccc(Cl)cc1,77.1*,127.3*,1.3,i,88.1*
N#Cc1c(-c2ccccc2)c(C#N)c2nc3ccccc3n2c1N,82.5*,-4.3,6.1,i,93.9*
N=c1c(C(=O)NCc2ccco2)cc2c(=O)n3ccccc3nc2n1C1CCCC1,.,135.1*,-0.2,i,.
CCN1CCN(C(=O)c2cnn3c(C(F)F)cc(-c4ccc(C)cc4)nc23)CC1,0.2,2.7,-4.9,i,4.7
Cc1ccccc1C(OCCN(C(C)C)C(C)C)c1ccccc1 (stereo not given),-2.0,-2.0,5.0,i,2.8
CC(=O)Nc1ccc(NC(=O)c2ccc(C)c(S(=O)(=O)Nc3cccc(C)c3)c2)cc1,-0.1,-0.6,5.8,i,-2.7
CCOc1cccc(-c2c(C(=O)N/N=C/c3ccc(C)s3)nnn2-c2nonc2N)c1,.,-0.3,64.6*,i,.
CCCCOc1ccc(/C=N/NC(=O)c2nnn(-c3nonc3N)c2CN2CCCCCC2)cc1,.,27.5*,-1.9,i,.
COc1ncnc(-c2ccccc2)c1-c1ccccc1,.,-1.5,15.3,i,.
CCNC(=S)N(Cc1cc2cc(C)c(C)cc2[nH]c1=O)C1CCCC1,.,1.6,0.3,i,.
Cc1cc(NCc2ccccn2)n2c(nc3ccccc32)c1C#N,.,96.5*,12.2,i,.
COC(=O)c1cc2c(s1)-c1cc(F)ccc1OC2,9.4,5.7,4.9,i,18.7
Cc1cc(C)c2c(N)c(-c3nc4ccccc4[nH]3)sc2n1,4.3,21.3*,-0.9,i,11.4
CCn1nc(NC(C)=O)c2cc3cccc(C)c3nc21,.,?,6.2,i,.
Cc1ccc2nc3c(cc(C(=O)NCc4cccnc4)c(=N)n3C(C)C)c(=O)n2c1,13.0,.,.,.,38.6
COc1ccccc1OC(C)C(=O)N1CCC(Cc2ccccc2)CC1 (stereo not given),.,0.2,-3.6,.,.
CC(=O)c1cc2c(ccc3ccccc32)oc1=O,.,116.2*,0.0,i,.
Cc1cccn2c(=O)c3cc(C(=O)O)n(C)c3nc12,11.8,-1.1,4.1,i,28.5
CC(=O)N=C1C=CC(=CN(O)C(C)(C)Cc2ccccc2)C=C1,.,3.5,0.2,i,.
COCCNc1c2c(c(C#N)c3nc4ccccc4n13)CCCC2,35.6,20.5*,24.6,i,75.4*
CCN(CC)c1ccc2cc(C(=O)Nc3ccccn3)c(=O)oc2c1,17.8,160.7*,2.1,i,61.5*
O=C(COC(=O)c1cc(-c2ccc(Cl)s2)nc2ccccc12)NCc1ccco1,-0.4,1.1,8.5,i,-15.7
CC(C)CNC(=S)N1CCC(NC(=O)c2ccco2)CC1,1.4,0.2,0.5,i,-1.8
SMILES,Runt-CBFb FRET,RanGTP-Impb inh,Platelet DG rel,Rce1 inh,Runt-SMMHC FRET
O=C(COc1ncnc2cc([N+](=O)[O-])ccc12)NCCc1ccc(Cl)cc1,1.8,0.2,-3.4,i,3.1
Cc1ccc(C(CC(=O)O)NC(=O)CN2C(=O)c3ccccc3C2=O)cc1 (stereo not given),.,69.7*,-9.8,i,.
O=C(CNC(=S)N(Cc1ccccc1)Cc1ccccc1F)NCc1ccc(Cl)cc1,0.0,-0.4,-31.0,i,-0.7
COC(=O)c1ccc(C(=O)OC)c(NC(=S)N2CCN(C)CC2)c1,12.0,31.7*,13.8,i,20.8
Cc1cc(C)c2nc(N3CCCN(C(=O)c4ccco4)CC3)c(C#N)cc2c1,13.0,89.0*,5.4,i,69.9*
O=C(OCCN1CCOCC1)c1cccs1,1.2,-2.5,0.4,i,-2.5
CCC(CC)COC(=O)C1=C(C)NC(=O)NC1c1ccc(N(C)C)cc1 (stereo not given),.,16.0*,0.9,i,.
COc1ccc(S(=O)(=O)Nc2cccc(-c3ccc4nncn4n3)c2)c(OC)c1,.,-4.3,0.0,i,.
Cn1cc(S(=O)(=O)N2CCOCC2)cc1C(=O)Nc1ccc(Cl)cc1,.,5.0,99.1*,i,.
CCSc1nnc(NC(=O)CSc2nccn2-c2cccc(C)c2C)s1,-2.5,-1.4,-7.8,i,2.6
NC(=O)CSc1cn(Cc2ccc(F)cc2)c2ccccc12,-1.1,1.0,59.2*,i,-0.8
CCOC(=O)c1ccc(NS(=O)(=O)c2ccc3oc(=O)[nH]c3c2)cc1,.,0.6,9.5,i,.
Cc1nn(C)cc1C1C(C#N)=C(N)N(c2cccnc2)C2=C1C(=O)CCC2 (stereo not given),-1.3,2.2,5.1,i,0.7
O=C(Nc1ccccc1N1CCN(c2ccccc2)CC1)c1ccccc1,1.5,3.3,7.3,i,3.8
N#Cc1cnn2c(-c3cccc(C(F)(F)F)c3)ccnc12,0.4,1.7,4.6,i,5.6
Cc1cccn2c(=O)c3cc(C(=O)NCc4cccnc4)c(=N)n(C(C)C)c3nc12,19.3,182.5*,-1.7,?,78.7*
CCCn1c(=N)c(C#N)cc2c(=O)n3ccccc3nc21,31.7,179.1*,-8.5,.,76.0*
CCCCCCNC(=O)N[C@H](C(=O)NCCC[C@H]1CN2C(=NC[C@H]2C)N1CCC(c1ccccc1)c1ccccc1)C(C)O (stereo not given in full),9.1,.,.,.,61.8*
COc1ccc(-c2ccc(CCC(=O)O)n2CC(C)C)cc1,26.9,2.4,4.7,i,51.2*
Cc1c(C(=O)N2CCCC2)sc(NC(=O)c2ccc(Cl)cc2)c1C#N,-1.1,?,58.2*,i,0.4
CC(C(=O)OCC(=O)Nc1cccc(S(=O)(=O)N2CCOCC2)c1)N1C(=O)c2ccccc2C1=O (stereo not given),1.5,-5.0,0.9,i,-1.1
Cc1nc2nc(-c3cccs3)cn2nc1C,-4.2,57.0*,5.5,i,-105.1
Cc1ccc(-c2ccc(CCC(=O)O)n2NC(=O)c2cccs2)cc1,32.2,2.9,-1.5,i,62.7*
CCCn1c(CCC(=O)O)ccc1-c1cccs1,10.8,?,4.5,i,26.1
CN1CCN(c2nc(-c3ccccc3)c3cc(Cl)ccc3n2)CC1,25.0,?,2.3,i,56.6*
O=C(CCc1nc2ccccc2c(=O)[nH]1)OCCOc1ccc(Cl)cc1,-1.0,5.7,1.8,i,-3.0
COc1ccc(-c2cn3nc4c(nc3n2)CCCC4)cc1,0.0,.,.,.,-18.2
Nc1ccc(Sc2ccccc2)nc1,.,-2.6,0.8,i,.

# Assay outcomes (PubChem)
